From PubChem BioAssay
PG9 binder: small molecules binding HIV-1 gp120 antibody PG9; inhibition, % at 6.7 µM; actives 0.43% (n = 360,000); TR-FRET gp120-PG9 antibody binding; in the data active means inhibition above about 8.5%
Rev-erbA mod: modulators of human Rev-erb alpha DNA binding | Rev-erbα–FITC-DNA binding, fluorescence polarization, 90 min | AID 1259318 | actives 0.79% (n = 370,000) | activity, % at 10 µM;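 active means activity above about 14%, limit read from the data; passing the limit was not always enough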;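 further: 0% = DMSO wells with 35 nM protein and 100% = DMSO wells with 750 nM protein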
Tb MetRS inh: blocks T. brucei methionyl-tRNA synthetase activity; purified T. brucei MetRS, ATP depletion, Kinase-Glo luminescence; inhibition, % at 11.9 µM; actives 0.4% (n = 360,000);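 active means inhibition above a per-plate cutoff of the control wells' mean inhibition plus 3 SD, cut at about 5.5% in these data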;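 further: 0% = DMSO wells median and 100% = median of wells with control inhibitor compound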
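Dosing: 11.9 µM single point; system: parasite MetRS enzyme; technique: luminescence of leftover ATP; times: 15 min enzyme-compound preincubation, 2 h reaction, 10 min detection, 25 °C; replicates: each compound tested once; read-out basis: percent inhibition relative to median high and low control wells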
Rin1 Abl inh: blocks binding of human Rin1 to Abl. TR-FRET Rin1/Abl binding, biochemical. inhibition, % at 7.35 µM. actives 0.4% (n = 360,000); in the data active means inhibition above about 5%, passing the limit was not always enough
Target sequence (P00519 whole entry, looked up): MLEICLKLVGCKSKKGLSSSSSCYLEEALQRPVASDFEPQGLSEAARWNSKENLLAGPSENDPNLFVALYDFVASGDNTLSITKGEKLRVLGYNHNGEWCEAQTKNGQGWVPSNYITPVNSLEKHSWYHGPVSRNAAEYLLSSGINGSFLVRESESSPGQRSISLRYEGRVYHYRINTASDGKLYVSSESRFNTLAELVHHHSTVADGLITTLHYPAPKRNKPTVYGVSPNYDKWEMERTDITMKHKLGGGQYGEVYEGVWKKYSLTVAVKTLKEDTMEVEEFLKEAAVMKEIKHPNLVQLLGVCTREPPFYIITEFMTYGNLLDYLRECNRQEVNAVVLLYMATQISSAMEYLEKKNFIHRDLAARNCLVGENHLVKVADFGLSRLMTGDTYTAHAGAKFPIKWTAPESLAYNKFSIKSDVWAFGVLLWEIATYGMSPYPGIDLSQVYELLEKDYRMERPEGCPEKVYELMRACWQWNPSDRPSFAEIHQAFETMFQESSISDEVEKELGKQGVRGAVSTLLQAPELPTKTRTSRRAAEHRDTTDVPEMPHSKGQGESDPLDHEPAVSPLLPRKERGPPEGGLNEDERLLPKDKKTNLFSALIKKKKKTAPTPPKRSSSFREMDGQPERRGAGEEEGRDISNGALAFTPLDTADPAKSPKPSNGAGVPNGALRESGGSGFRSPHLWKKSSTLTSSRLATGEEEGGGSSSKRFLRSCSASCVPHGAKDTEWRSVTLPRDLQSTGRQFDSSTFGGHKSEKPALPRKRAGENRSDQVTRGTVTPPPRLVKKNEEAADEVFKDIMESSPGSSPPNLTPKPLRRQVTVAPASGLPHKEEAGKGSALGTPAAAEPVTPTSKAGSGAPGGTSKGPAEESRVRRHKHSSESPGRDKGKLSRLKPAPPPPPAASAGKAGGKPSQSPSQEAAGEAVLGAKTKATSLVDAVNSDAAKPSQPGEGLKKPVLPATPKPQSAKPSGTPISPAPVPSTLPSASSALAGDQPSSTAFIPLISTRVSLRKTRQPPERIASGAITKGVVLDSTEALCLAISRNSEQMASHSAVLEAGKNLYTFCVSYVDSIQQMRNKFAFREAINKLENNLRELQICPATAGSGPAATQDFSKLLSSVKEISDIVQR
Target sequence (Q13671 whole entry, looked up): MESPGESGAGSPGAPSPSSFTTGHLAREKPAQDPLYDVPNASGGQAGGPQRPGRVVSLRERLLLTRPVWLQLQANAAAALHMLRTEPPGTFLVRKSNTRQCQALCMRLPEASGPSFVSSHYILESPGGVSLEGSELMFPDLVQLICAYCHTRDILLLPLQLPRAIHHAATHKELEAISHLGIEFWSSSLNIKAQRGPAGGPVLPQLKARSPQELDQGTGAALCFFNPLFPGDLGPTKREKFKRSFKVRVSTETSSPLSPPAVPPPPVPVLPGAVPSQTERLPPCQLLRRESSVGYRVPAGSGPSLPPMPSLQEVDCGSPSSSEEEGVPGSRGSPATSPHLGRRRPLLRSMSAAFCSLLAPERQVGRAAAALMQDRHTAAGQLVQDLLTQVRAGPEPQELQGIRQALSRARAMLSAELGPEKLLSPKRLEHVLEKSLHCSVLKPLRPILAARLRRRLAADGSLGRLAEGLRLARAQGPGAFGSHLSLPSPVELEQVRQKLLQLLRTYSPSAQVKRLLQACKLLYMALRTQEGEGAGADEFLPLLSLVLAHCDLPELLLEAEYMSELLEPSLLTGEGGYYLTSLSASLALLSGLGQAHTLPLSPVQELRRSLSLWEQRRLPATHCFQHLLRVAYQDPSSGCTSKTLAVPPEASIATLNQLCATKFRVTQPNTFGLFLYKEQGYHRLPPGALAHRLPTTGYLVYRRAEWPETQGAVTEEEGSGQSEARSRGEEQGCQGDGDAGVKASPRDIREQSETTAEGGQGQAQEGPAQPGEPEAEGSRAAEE
Rev-erbA confirm: confirmation of modulators of human Rev-erb alpha DNA binding; shares compounds with Rev-erbA mod; Rev-erb alpha FITC-DNA binding, fluorescence polarization, 90 min; AID 1259319; activation, % at 25 µM; actives 61% (n = 3,000);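 active means activation at or above a set limit, or at least 3 SD above the negative control mean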;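 further: 0% = 35 nM protein with DMSO and 100% = 750 nM protein high control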
RORg DNA counter: counter-screen for Rev-erb alpha modulators: RORgamma DNA binding | AID 1259320 | IC50, µM | actives 8% (n = 910) | purified RORgamma protein-FITC-DNA binding, fluorescence polarization | shares compounds with Rev-erbA mod;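 active means Compounds whose fitted half-maximal concentration for disrupting protein-DNA binding is below 10 micromolar; the record names Rev-erb in its text, so the target is in doubt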
The depositor's hits bear a star; i = inactive; x = no result shown. Rows were chosen to be rich in hits. Some 1.8% of all compounds tested hit in one or more screens of this group.

SMILES	PG9 binder	Rev-erbA mod	Tb MetRS inh	Rin1 Abl inh	Rev-erbA confirm	others
CC1=CC(=O)O[C@@H]1[C@@]1(C)C[C@H]2OC(=O)C[C@H]3[C@@H](C)C(=O)C(O)=C1[C@@]23CO	-1	0	1	0	x
CCCN1C(=O)S/C(=C/c2ccc(N3CCOCC3)o2)C1=O	-12	47*	0	-13	45*	RORg DNA counter=>40
COc1ccc(/C=C/C(=O)NC(=S)N2CCN(c3ccccc3OC)CC2)cc1	-5	48*	0	-1	39*	RORg DNA counter=>40
COc1ccc(Cc2nc3ccccc3n2CC(=O)N/N=C/c2ccc(O)cc2)cc1OC	-2	-3	0	0	x
COC(=O)C[C@H]1CC[C@@H]2[C@H](COc3ccc(NS(C)(=O)=O)cc3C(=O)N2C)O1	x	5	x	x	x
COc1ccc2nc(-c3ccccc3)cc(C(=O)OCC(=O)NC3CC3)c2c1	0	18*	0	3	2
CCOC(=O)c1c(NC(=O)COC(=O)c2ccc(O)cc2)sc(C(=O)NC)c1C	0	38*	0	-2	29*
Nc1ccc2cc3ccc(N)cc3nc2c1	x	28*	x	x	27*	RORg DNA counter=>40
COc1ccc(Oc2c(Cl)cnn(CC(=O)C(c3ccccc3)c3ccccc3)c2=O)cc1	x	78*	x	x	57*	RORg DNA counter=i
Cc1cc(C(=O)COC(=O)COc2ccc(C#N)cc2)c(C)n1C1CC1	-2	4	0	5	x
O=S(=O)(c1ccc2nc(N3CCN(c4ccc(F)cc4)CC3)ccc2c1)N1CCCCC1	-1	37*	0	1	27*
O=C(NC1CCCCCCC1)c1cc(-c2ccccn2)nc2ccccc12	0	41*	0	-3	0
COCCCNC(=O)c1ccc(Cn2c(=O)c3ccccc3n(Cc3ccc(Br)cc3)c2=O)cc1	x	5	x	x	x
Cc1ccc(C)c(CN2C(=O)C3CCCN3c3ccc(C#N)cc32)c1 (configuration not stated)	4	49*	-1	0	36*
CCOc1ccc(NC(=O)Cn2cc(C(C)=O)c3ccccc32)cc1	-2	29*	0	0	13
COc1cc(/C=C/c2nc3ccccc3c(=O)[nH]2)ccc1OC(F)F	3	-1	0	0	x
O=c1c2cnn(-c3ccccc3)c2nc(-c2cccs2)n1-c1cccc(Cl)c1	-2	3	-1	-1	x
CC(C)Nc1nc(-c2cccnc2)nc(-c2ccc(Cl)cc2)c1C#N	0	247*	-1	1	55*	RORg DNA counter=>40
CCc1nnc(NC(=O)CSc2nc(-c3ccccc3)cc(-c3ccc(OC)cc3)c2C#N)s1	-1	48*	0	-3	43*
CCc1sc(C(=O)N(CCCOC)c2c(N)n(CC(C)C)c(=O)[nH]c2=O)cc1C	2	0	0	1	x
Clc1ccccc1NN(Cc1ccncc1)c1ccccc1Cl	0	18*	0	2	10
Cc1cc(=O)oc2cc(OCC(=O)Nc3ccc4[nH]c(=O)[nH]c4c3)ccc12	-2	5	0	0	x
O=C(O)CCC(=O)N1CCN(c2nc(-c3ccccc3)c3cc(Br)ccc3n2)CC1	8	1	0	-11	x
CC(=O)O[C@]1(C(C)=O)CCC2C3C=C(Cl)C4=CC(=O)CC[C@]4(C)C3CC[C@@]21C (some centres not stated)	x	4	x	x	x
COc1ccc(OC)c(NC(=O)C2CCN(c3cc(-c4ccccc4)nc4ncnn34)CC2)c1	-2	35*	-1	-1	17
SMILES	PG9 binder	Rev-erbA mod	Tb MetRS inh	Rin1 Abl inh	Rev-erbA confirm	others
Cc1cc(N2C(=O)C(O)=C(C(=O)c3ccco3)C2c2ccc(O)cc2)no1 (configuration not stated)	3	7	0	-1	x
CCC(=O)NC(c1ccc(C)cc1)c1cc([N+](=O)[O-])c2cccnc2c1O (configuration not stated)	0	11	-1	3	x
Cc1cccc(NC(=O)CNC(=O)c2ccc3nc[nH]c3c2)c1C	1	-2	0	2	x
Cc1csc(NC(=O)c2cc3c(C)nn(Cc4ccccc4Cl)c3s2)n1	2	22*	-1	-4	17*
CCOc1ccccc1NC(=O)CSc1nnc(SCc2ccccc2)s1	x	2	x	x	x
COc1cc2oc(=O)cc(CN3CCN(c4ccccc4F)CC3)c2cc1Cl	0	3	-1	1	x
